Experimental data from article PMC4636733 (The Biochemical journal, 2012).

Legend:
[1] = tested on: NC(=O)c1ccc[n+]([C@@H]2O[C@H](COP(=O)([O-])OP(=O)(O)OC[C@H]3O[C@@H](n4cnc5c(N)ncnc54)[C@H](O)[C@@H]3O)[C@@H](O)[C@H]2O)c1; test: cells, lysate or membranes named; settings: pH 8.0
[2] = target: PbIMPDH-B (IMPDH-B from P. brevicompactum) (Penicillium brevicompactum, UniProt F1DBB2); test: biochemical
[3] = target: PcIMPDH-A (IMPDH-A from Penicillium chrysogenum) (Penicillium chrysogenum, UniProt B6HC24); test: biochemical
[4] = target: PcIMPDH-B (IMPDH-B from P. chrysogenum) (Penicillium chrysogenum, UniProt B6H451); test: biochemical
[5] = target: AnImdA (IMPDH from Aspergillus nidulans) (Aspergillus nidulans, UniProt C8V6R6); test: biochemical
[6] = target: AnImdA Tyr411 substituted with Phe (Aspergillus nidulans, UniProt C8V6R6, Y186F); test: MPA inhibition of AnImdA variant 411*; assay type: biochemical
[7] = target: PbIMPDH-A Tyr411 substituted with Phe (Penicillium brevicompactum, UniProt A0A9W9QLZ9, Y425F); test: MPA inhibition of PbIMPDH-A variant 411*; assay type: biochemical; settings: read-out: IC50, 411*, PbIMPDH-A Tyr411 to Phe
[8] = tested on: E. coli ΔguaB expressing PbIMPDH-B; test: Bacterial complementation assay with MPA; assay type: cell-based; settings: 100 μM MPA, no guanosine
How it was run: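 E. coli BL21(DE3) ΔguaB host (no endogenous IMPDH) carrying N-terminal His6-tagged fungal IMPDH on a pET28-derived vector. Overnight LB cultures with 25 μg/ml kanamycin; 1:20 serial dilutions spotted on M9 minimal medium with 0.5% casamino acids, 100 μg/ml L-tryptophan, 0.1% thiamin, kanamycin, 66 μM IPTG, ± 100 μM MPA; guanosine plates get 50 μg/ml. Incubated overnight at 37°C, then at room temperature; growth scored.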

[9] = target: PbIMPDH-B Phe411 substituted with Tyr (Penicillium brevicompactum, UniProt F1DBB2, F415Y); test: MPA inhibition of PbIMPDH-B variant 411*; assay type: biochemical
Imd2 = Imd2 from Saccharomyces cerevisiae; cited from earlier work
Imd3 = Imd3 from Saccharomyces cerevisiae; cited from earlier work
[10] = cited from earlier work
[11] = target: PbIMPDH-A (IMPDH-A from Penicillium brevicompactum) (Penicillium brevicompactum, UniProt A0A9W9QLZ9); test: IMPDH enzyme assay; assay type: biochemical
[12] = tested on: AnImdA, PcIMPDH-A and PcIMPDH-B; test: MPA inhibition of the MPA-sensitive fungal IMPDHs; assay type: biochemical; settings: range over AnImdA
P. chrysogenum = test: Spot assay to determine sensitivity towards MPA; assay type: cell-based, Penicillium chrysogenum; settings: CYA plates with 200 μg/ml MPA (method) / 6.2 μM MPA (legend of Figure 2A), 25°C
How it was run: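 Strain IBT5857 spores harvested into sterile water. 10-fold serial dilutions spotted onto CYA with or without MPA, most concentrated spot ~10⁶ spores. MPA stock was 25 mg/ml in methanol, and every plate held 0.8% (v/v) methanol. Stock and plates were made just before spotting to avoid MPA degradation. Grown at 25°C; growth of dilution series scored.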

Chain of PbIMPDH-B (IMPDH-B from P. brevicompactum) (F1DBB2 whole entry): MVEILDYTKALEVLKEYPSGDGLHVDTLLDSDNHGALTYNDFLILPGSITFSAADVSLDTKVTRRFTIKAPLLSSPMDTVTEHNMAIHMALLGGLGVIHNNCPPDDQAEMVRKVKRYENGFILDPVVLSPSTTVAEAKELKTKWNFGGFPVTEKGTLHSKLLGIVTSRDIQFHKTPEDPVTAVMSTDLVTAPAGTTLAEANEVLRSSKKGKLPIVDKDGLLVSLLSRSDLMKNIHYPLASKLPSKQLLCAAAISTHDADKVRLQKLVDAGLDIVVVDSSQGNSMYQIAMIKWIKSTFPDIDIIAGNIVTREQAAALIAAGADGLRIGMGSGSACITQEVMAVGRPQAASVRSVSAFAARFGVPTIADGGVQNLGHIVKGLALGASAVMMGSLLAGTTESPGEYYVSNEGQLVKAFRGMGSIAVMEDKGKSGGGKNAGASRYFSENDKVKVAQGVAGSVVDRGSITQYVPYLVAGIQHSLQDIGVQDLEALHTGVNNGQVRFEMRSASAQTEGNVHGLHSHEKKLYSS
Chain of PbIMPDH-B Phe411 substituted with Tyr (F1DBB2 whole entry F415Y): as the sequence (F1DBB2 whole entry) above, with F415Y counted along it

## PcIMPDH-A (IMPDH-A from Penicillium chrysogenum) (Penicillium rubens Wisconsin 54-1255)
[1]; other: PcIMPDH-A
  Km: 290 ± 60 µM
  kcat/Km: 2900 ± 300 M⁻¹ s⁻¹

## PcIMPDH-B (IMPDH-B from P. chrysogenum) (Penicillium rubens Wisconsin 54-1255)
[1]; other: PcIMPDH-B
  Km: 640 ± 130 µM
  kcat/Km: 11 ± 6 M⁻¹ s⁻¹

## NC(=O)c1ccc[n+]([C@@H]2O[C@H](COP(=O)([O-])OP(=O)(O)OC[C@H]3O[C@@H](n4cnc5c(N)ncnc54)[C@H](O)[C@@H]3O)[C@@H](O)[C@H]2O)c1 [NAD^+, nicotinamide adenine dinucleotide]
[2]; read-out: KM (NAD^+), PbIMPDH-B
  Km: 790 ± 140 µM

## COc1c(C)c2c(c(O)c1C/C=C(\C)CCC(=O)O)C(=O)OC2 [MPA, mycophenolic acid]
[3]
  IC50: 36 ± 4 nM
[4]
  IC50: 60 ± 10 nM
[5]
  IC50: 26 ± 2 nM
[6]
  IC50: 26 ± 2 nM
[7]
  IC50: 160 ± 20 nM
[8]
  growth on minimal media with MPA: resistant
[9]
  IC50: 25 ± 2 µM
Imd2
  IC50: 70 µM
Imd3
  IC50: 500 nM
[10]
  increase of IMP concentrations in the presence of MPA: 10-35 fold
[11]; PbIMPDH-A versus IMPDHs from the other filamentous fungi
  fold more resistant to MPA: 10 fold
[11]; read-out: IC50 (MPA), WT PbIMPDH-A, saturating IMP, half-saturating NAD^+, 25°C
  IC50: 430 ± 30 nM
[12]
  IC50: 26 to 60 nM
[2]
  IC50: 27 ± 9 µM
P. chrysogenum
  sensitivity towards MPA (growth of spore dilutions): more resistant to MPA than A. nidulans

## AnImdA (IMPDH from Aspergillus nidulans) (Aspergillus nidulans FGSC A4)
[1]; other: AnImdA
  Km: 170 ± 70 µM
  kcat/Km: 4,400 ± 100 M^−1s^−1
